Measurements published in ChEMBL document CHEMBL1138683 (J Med Chem, 2004).

Assays:
Mus musculus [1] = assay: Anti convulsant activity administered intra peritoneally to mouse for subcutaneous metrazol test at 0.5 h with dose of 300 mg/kg; 0/1= No of animals protected /No of animals tested; type: functional
[2] = Anti convulsant activity administered intra peritoneally to mouse for toxicity at 0.5 hr with dose of 300 mg/kg; 4/4= No of animals exhibiting toxicity /No of animals tested; type: organism-based; parameters: dose 300 mg/kg; conditions: in vivo, ip
Mus musculus [3] = assay: Anti convulsant activity administered intra peritoneally to mouse for subcutaneous metrazol test at 0.5 hr with dose of 30 mg/kg; 0/1= No of animals protected /No of animals tested; type: functional
[4] = Anti convulsant activity administered intra peritoneally to mouse for toxicity at 4 hr with dose of 300 mg/kg; 1/2= No of animals exhibiting toxicity /No of animals tested; type: organism-based; parameters: dose 300 mg/kg; conditions: in vivo, ip
Mus musculus [5] = assay: Anti convulsant activity administered intra peritoneally to mouse at maximal electroshock test at 0.5 hr after the drug administered with dose of 100 mg/kg; 0/3= No of animals protected /No of animals tested; type: functional
Mus musculus [6] = assay: Anti convulsant activity administered intra peritoneally to mouse for subcutaneous metrazol test at 4 hr after the drug administered with dose of 30 mg/kg; 0/1= No of animals protected /No of animals tested; type: functional; conditions: route intraperitoneal
Mus musculus [7] = assay: Anti convulsant activity administered intra peritoneally to mouse for subcutaneous metrazol test at 4 hr with dose of 300 mg/kg; 0/1= No of animals protected /No of animals tested; type: functional
Mus musculus [8] = assay: Anti convulsant activity administered intra peritoneally to mouse for subcutaneous metrazol test at 4 hr after the drug administered with dose of 100 mg/kg; 0/1= No of animals protected /No of animals tested; type: functional
[9] = Anti convulsant activity administered intra peritoneally to mouse for toxicity at 4 hr with dose of 30 mg/kg; 0/2= No of animals exhibiting toxicity /No of animals tested; type: organism-based; parameters: dose 30 mg/kg; conditions: in vivo, ip
[10] = Anti convulsant activity administered intra peritoneally to mouse for toxicity at 0.5 hr with dose of 100 mg/kg; 0/8= No of animals exhibiting toxicity /No of animals tested; type: organism-based; parameters: dose 100 mg/kg; conditions: in vivo, ip
Rattus norvegicus [11] = assay: Anticonvulsant activity after oral administration of 100 mg/kg dose after 30 min in rats; +means 25% of animal protected; type: functional, organism-based; parameters: dose 100 mg/kg
Outline: (§1)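 Oral dosing of rats at a single dose, compound dissolved or suspended in 0.5% methylcellulose. Protection in the MES or scMet test checked 15 min, 30 min, 1 h, 2 h and 4 h after dosing. Scored as 25/50/75/100% of animals protected (+ to ++++), – for none.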

[12] = Anti convulsant activity administered intra peritoneally to mouse for toxicity at 4 hr with dose of 100 mg/kg; 0/4= No of animals exhibiting toxicity /No of animals tested; type: organism-based; parameters: dose 100 mg/kg; conditions: in vivo, ip
Rattus norvegicus [13] = assay: Anticonvulsant activity after oral administration of 50 mg/kg dose after 30 min in rats; ++ means 50% of animals protected; type: functional, organism-based; parameters: dose 50 mg/kg
Outline: (§2)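 Rats dosed orally with compound dissolved or suspended in 0.5% methylcellulose (0.04 mL per 10 g body weight). Anticonvulsant protection (MES or scMet) and toxicity scored at 15 min, 30 min, 1 h, 2 h and 4 h after dosing. Graded in steps of 25% of animals protected or showing toxicity.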

Mus musculus [14] = assay: Anti convulsant activity administered intra peritoneally to mouse at maximal electroshock test at 0.5 hr after the drug administered with dose of 300 mg/kg; 1/1= No of animals protected /No of animals tested; type: functional
Mus musculus [15] = assay: Anti convulsant activity administered intra peritoneally to mouse at maximal electroshock test at 0.5 h after the drug administered with dose of 30 mg/kg; 0/1= No of animals protected /No of animals tested; type: functional
[16] = Anti convulsant activity administered intra peritoneally to mouse for toxicity at 0.5 hr with dose of 30 mg/kg; 0/4= No of animals exhibiting toxicity /No of animals tested; type: organism-based; parameters: dose 30 mg/kg; conditions: in vivo, ip
Mus musculus [17] = assay: Anti convulsant activity administered intra peritoneally to mouse at maximal electroshock test at 4 hr after the drug administered with dose of 30 mg/kg; 0/1= No of animals protected /No of animals tested; type: functional
Mus musculus [18] = assay: Anti convulsant activity administered intra peritoneally to mouse for subcutaneous metrazol test at 0.5 hr with dose of 100 mg/kg; 0/1= No of animals protected /No of animals tested; type: functional
Mus musculus [19] = assay: Anti convulsant activity administered intra peritoneally to mouse at maximal electroshock test at 4 hr after the drug administered with dose of 300 mg/kg; 0/1= No of animals protected /No of animals tested; type: functional
Mus musculus [20] = assay: Anti convulsant activity administered intra peritoneally to mouse at maximal electroshock test at 4 hr after the drug administered with dose of 100 mg/kg; 0/3= No of animals protected /No of animals tested; type: functional
Mus musculus [21] = assay: Anti convulsant activity administered intra peritoneally to mouse for subcutaneous metrazol test at 0.5 hr with dose of 300 mg/kg; 1/1= No of animals protected /No of animals tested; type: functional
Rattus norvegicus [22] = assay: Anticonvulsant activity after oral administration of 30 mg/kg dose after 15 min in rats; + means 25% of the animals protected; type: functional, organism-based; parameters: dose 30 mg/kg; outline: as §1
Rattus norvegicus [23] = assay: Anticonvulsant activity after oral administration of 30 mg/kg dose after 4 hr in rats; +means 25% of animals protected; type: functional, organism-based; parameters: dose 30 mg/kg; outline: as §1
[24] = Anticonvulsant activity administered intra peritoneally to mouse for toxicity; conditions: in vivo, ip
Mus musculus [25] = assay: Anticonvulsant activity administered intra peritoneally to mouse at maximal electro shock test; the interval in parenthesis stands for 95% confidence interval; type: functional
Mus musculus [26] = assay: Anticonvulsant activity administered intra peritoneally to mouse at subcutaneous metrazol test; type: functional; conditions: sc
Rattus norvegicus [27] = assay: Anticonvulsant activity after oral administration of 50 mg/kg dose after 15 min in rats; ++ means 50% of the animal protected; type: functional, organism-based; parameters: dose 50 mg/kg; outline: as §1
Rattus norvegicus [28] = assay: Anticonvulsant activity after oral administration of 100 mg/kg dose after 15 min in rats;+means 25% of the animals protected; type: functional, organism-based; parameters: dose 100 mg/kg; outline: as §1
Rattus norvegicus [29] = assay: Anticonvulsant activity after oral administration of 50 mg/kg dose after 2 hr in rats; ++ means 50% of the animal is protected; type: functional, organism-based; parameters: dose 50 mg/kg; outline: as §1
Rattus norvegicus [30] = assay: Anticonvulsant activity after oral administration of 50 mg/kg dose after 4 hr in rats;+ means 25% of the animals protected; type: functional, organism-based; parameters: dose 50 mg/kg; outline: as §2
Rattus norvegicus [31] = assay: Anticonvulsant activity after oral administration of 100 mg/kg dose after 2 hr in rats; + means 25% of the animals protected; type: functional, organism-based; parameters: dose 100 mg/kg; outline: as §1
Rattus norvegicus [32] = assay: Anticonvulsant activity after oral administration of 100 mg/kg dose after 1 hr in rats; + means 25% of the animals protected; type: functional, organism-based; parameters: dose 100 mg/kg; outline: as §1
Mus musculus [33] = assay: Anti convulsant activity administered intra peritoneally to mouse at maximal electroshock test at 4 hr after the drug administered with dose of 300 mg/kg; 1/1= No of animals protected /No of animals tested; type: functional
[34] = Anti convulsant activity administered intra peritoneally to mouse for toxicity at 4 hr with dose of 300 mg/kg; 0/2= No of animals exhibiting toxicity /No of animals tested; type: organism-based; parameters: dose 300 mg/kg; conditions: in vivo, ip
[35] = Anti convulsant activity administered intra peritoneally to mouse for toxicity at 0.5 hr with dose of 100 mg/kg; 1/8= No of animals exhibiting toxicity /No of animals tested; type: organism-based; parameters: dose 100 mg/kg; conditions: in vivo, ip
Rattus norvegicus [36] = assay: Anticonvulsant activity after oral administration of 50 mg/kg dose after 30 min in rats; + means 25% of the animal protected; type: functional, organism-based; parameters: dose 50 mg/kg; outline: as §1

## CN(C)C(=O)C1C(C)(C)C1(C)C
Mus musculus [1]
  Activity: 0
[2]
  Toxicity: 4
Mus musculus [3]
  Activity: 0
[4]
  Toxicity: 1
Mus musculus [5]
  Activity: 0
Mus musculus [6]
  Activity: 0
Mus musculus [7]
  Activity: 0
Mus musculus [8]
  Activity: 0
[9]
  Toxicity: 0
[10]
  Toxicity: 0
Rattus norvegicus [11]
  Activity: 25% of animal protected
[12]
  Toxicity: 0
Rattus norvegicus [13]
  Activity: 25% of animal protected
Mus musculus [14]
  Activity: 1
Mus musculus [15]
  Activity: 0
[16]
  Toxicity: 0
Mus musculus [17]
  Activity: 0
Mus musculus [18]
  Activity: 0
Mus musculus [19]
  Activity: 0
Mus musculus [20]
  Activity: 0

## CC1(C)C(C(=O)NCCF)C1(C)C
Mus musculus [21]
  Activity: 1
[2]
  Toxicity: 4
Mus musculus [3]
  Activity: 0
[4]
  Toxicity: 1
Mus musculus [5]
  Activity: 0
Mus musculus [6]
  Activity: 0
Mus musculus [7]
  Activity: 1
Mus musculus [8]
  Activity: 0
[9]
  Toxicity: 0
[10]
  Toxicity: 0
[12]
  Toxicity: 0
Mus musculus [14]
  Activity: 1
Rattus norvegicus [22]
  Activity: 25% of animals protected
Mus musculus [15]
  Activity: 0
[16]
  Toxicity: 0
Mus musculus [17]
  Activity: 0
Mus musculus [18]
  Activity: 0
Mus musculus [19]
  Activity: 0
Rattus norvegicus [23]
  Activity: 25% of animals protected
Mus musculus [20]
  Activity: 0

## CC1(C)C(C(=O)NCO)C1(C)C
[24]
  TD50: 146 mg/kg
Mus musculus [25]
  ED50: > 220 mg/kg
Mus musculus [26]
  ED50: 120 mg/kg

## CNC(=O)NC(=O)C1C(C)(C)C1(C)C
Mus musculus [1]
  Activity: 0
[2]
  Toxicity: 4
Mus musculus [3]
  Activity: 0
Rattus norvegicus [27]
  Activity: 25% of the animal protected
Rattus norvegicus [28]
  Anticonvulsant Activity: 25% of the animals protected
Mus musculus [5]
  Activity: 0
Mus musculus [6]
  Activity: 0
Mus musculus [7]
  Activity: 0
Mus musculus [8]
  Activity: 0
[9]
  Toxicity: 0
[12]
  Toxicity: 0
Rattus norvegicus [29]
  Activity: 25% of the animal protected
Rattus norvegicus [30]
  Activity: 25% of the animal protected
Mus musculus [14]
  Activity: 1
Rattus norvegicus [31]
  Activity: 25% of the animal protected
Rattus norvegicus [32]
  Activity: 25% of the animal protected
Mus musculus [15]
  Activity: 0
Mus musculus [33]
  Activity: 1
[34]
  Toxicity: 0
[16]
  Toxicity: 0
Mus musculus [17]
  Activity: 0
Mus musculus [18]
  Activity: 0
[35]
  Toxicity: 1
Rattus norvegicus [36]
  Activity: 25% of the animal protected
Mus musculus [20]
  Activity: 0
